Measurements taken from PMC8237268 (Journal of Medicinal Chemistry, 2021).

Columns and labels:
Type in all cases: binding
p65_45/14-3-3σΔC complex = p65_45/14-3-3σΔC complex (Homo sapiens, UniProt P31947+Q04206, E49R); assay: X-ray crystal soaking of fragments into p65_45/14-3-3σΔC crystals; settings: soak 10 mM compound, 7 days; imine bond to Lys122 of 14-3-3
Outline: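 His-tag-free 14-3-3σΔC (12 mg/mL) was complexed overnight 1:2 with N-acetyl, C-amide p65 pSer45 peptide in 20 mM HEPES pH 7.5, 2 mM MgCl2, 2 mM β-mercaptoethanol. Crystals grew in hanging drops (95 mM HEPES pH 7.5, 27–28% PEG400, 190 mM CaCl2, 5% glycerol). Test compound from DMSO stock was added to final 10 mM (≤1% DMSO) for 7 days. Crystals were flash-frozen; binding was judged from 2Fo-Fc density.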

p65_45/14-3-3γ [1] = molecular target: T1, p65_45/14-3-3γ (Homo sapiens, UniProt P61981+Q04206); assay: Fluorescence anisotropy; settings: 50 μM 14-3-3γ, 100 nM p65_45
p65_45/14-3-3γ [2] = molecular target: T1, p65_45/14-3-3γ; assay: Fluorescence anisotropy; settings: fold-change of apparent KD in comparison to a DMSO control, 1 mM fragment
p53-peptide/14-3-3γ = molecular target: T2, p53-peptide/14-3-3γ (Homo sapiens, UniProt P61981); assay: FA compound titration, selectivity: p53-peptide and 14-3-3γ; settings: 0.3 μM 14-3-3γ, 10 nM peptide
T2 sequence (P61981 1-247): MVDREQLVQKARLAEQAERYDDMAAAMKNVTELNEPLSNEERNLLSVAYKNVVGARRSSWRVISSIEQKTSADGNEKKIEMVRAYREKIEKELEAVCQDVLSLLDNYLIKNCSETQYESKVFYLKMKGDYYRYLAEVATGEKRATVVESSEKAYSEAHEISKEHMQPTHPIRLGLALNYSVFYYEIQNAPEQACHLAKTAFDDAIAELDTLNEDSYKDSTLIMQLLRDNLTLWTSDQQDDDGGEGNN

ERα-peptide/14-3-3γ = molecular target: T3, ERα-peptide/14-3-3γ (Homo sapiens, UniProt P61981); assay: FA compound titration, selectivity: ERα-peptide and 14-3-3γ; settings: 0.1 μM 14-3-3γ, 10 nM peptide
T3 sequence (P61981 1-247): T2 sequence (P61981 1-247)

TAZ-peptide/14-3-3γ = molecular target: T4, TAZ-peptide/14-3-3γ (Homo sapiens, UniProt P61981); assay: FA compound titration, selectivity: TAZ-peptide and 14-3-3γ; settings: 0.1 μM 14-3-3γ, 10 nM peptide
T4 sequence (P61981 1-247): T2 sequence (P61981 1-247)

Chain of p65_45/14-3-3σΔC complex (P31947 1-231, other chains not shown): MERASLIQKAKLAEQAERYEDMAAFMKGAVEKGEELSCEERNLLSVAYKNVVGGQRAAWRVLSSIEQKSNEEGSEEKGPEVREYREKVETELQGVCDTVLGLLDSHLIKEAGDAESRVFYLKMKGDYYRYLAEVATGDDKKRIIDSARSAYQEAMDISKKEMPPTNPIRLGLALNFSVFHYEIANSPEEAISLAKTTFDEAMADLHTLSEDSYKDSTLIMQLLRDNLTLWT

Row | Compound | binding of the fragment in X-ray crystal soaking experiments (p65_45/14-3-3σΔC complex) | ternary complex formation in FA compound titration (in words) (p65_45/14-3-3γ [1]) | also measured
1 | O=Cc1ccc([N+](=O)[O-])c(OC(=O)C2CCC2)c1 [10a] | bound to Lys122 | – | –
2 | COC1CCCN(c2cc(C=O)ccc2[N+](=O)[O-])C1 (stereo not shown) [13e] | significant electron density coverage | did not elicit significant ternary complex formation | –
3 | O=Cc1ccc([N+](=O)[O-])c(N2CCC(O)CC2)c1 [13f] | significant electron density coverage | did not elicit significant ternary complex formation | –
4 | O=Cc1ccc([N+](=O)[O-])c(N2CCCC(O)C2)c1 (stereo not shown) [13l] | significant electron density coverage | did not elicit significant ternary complex formation | –
5 | O=Cc1ccc(-n2ccnc2Br)nc1 [16d] | detected in the electron density map | induced an increase in anisotropy | –
6 | O=Cc1ccc(S(=O)(=O)N2CCC(N3CCCC3)CC2)cc1 [23m] | – | – | SF (stabilization factor) (p65_45/14-3-3γ [2]): 4.5 fold
7 | O=Cc1ccc(S(=O)(=O)N2CCNc3ccccc32)cc1 [24j] | – | – | ternary complex formation with p53 (p53-peptide/14-3-3γ): no ternary complex formation was detected; ternary complex formation with ERα (ERα-peptide/14-3-3γ): no ternary complex formation was detected; ternary complex formation with TAZ (TAZ-peptide/14-3-3γ): no ternary complex formation was detected
